In ChEMBL document CHEMBL1127574, “Design and synthesis of ellipticinium salts and 1,2-dihydroellipticines with high selectivities against human CNS cancers in vitro” (1994):

What was measured:
Type in all cases: functional
NCI-H226 = experiment: Tested in vitro for cytotoxicity in NCI-H226 cell line of Non-Small Cell Lung Cancer; details: Homo sapiens, read-out: Log TGI (converted)
How it was run: (§1)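 Compounds dissolved in DMSO, then diluted 500-fold into aqueous medium. The resulting aqueous solutions or suspensions were added to the cultured human tumour cell lines, and the cells were exposed for 48 h. Growth was read colorimetrically in one of two ways: a metabolic assay in which viable cells reduce a tetrazolium salt to a formazan dye, or a protein stain for total cellular protein.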

OVCAR-8 = experiment: Tested in vitro for cytotoxicity in OVCAR-8 cell line of Ovarian Cancer; details: Homo sapiens, read-out: Log TGI (converted); how it was run: as §1
NCI-H322M = experiment: Tested in vitro for cytotoxicity in NCI-H322M cell line of Non-Small Cell Lung Cancer; details: Homo sapiens, read-out: Log TGI (converted); how it was run: as §1
NCI-H23 = experiment: Tested in vitro for cytotoxicity in NCI-H23 cell line of Non-Small Cell Lung Cancer; details: Homo sapiens, read-out: Log TGI (converted); how it was run: as §1
OVCAR-5 = experiment: Tested in vitro for cytotoxicity in OVCAR-5 cell line of Ovarian Cancer; details: Homo sapiens, read-out: Log TGI (converted); how it was run: as §1
RPMI-8226 = experiment: Tested in vitro for cytotoxicity in RPMI-8226 cell line of Leukemia; details: Homo sapiens, read-out: Log TGI (converted); how it was run: as §1
RXF 393 = experiment: Tested in vitro for cytotoxicity in RXF-393 cell line of Renal cancer; details: Homo sapiens, read-out: Log TGI (converted); how it was run: as §1
RXF 631 = experiment: Tested in vitro for cytotoxicity in RXF-631 cell line of Renal cancer; details: Homo sapiens, read-out: Log TGI (converted); how it was run: as §1
SF-268 [1] = experiment: Tested in vitro for cytotoxicity in SF-268 cell line of CNS cancer; details: Homo sapiens, read-out: Log TGI (converted); how it was run: as §1
SF-268 [2] = experiment: Tested in vitro for cytotoxicity in SF-268 cell lines; details: Homo sapiens; how it was run: as §1
SNB-78 = experiment: Tested in vitro for cytotoxicity in SNB-78 cell line of CNS Cancer; details: Homo sapiens, read-out: Log TGI (converted)
How it was run: (§2)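 Compounds dissolved in DMSO and diluted 500-fold into aqueous medium; aliquots of the resulting solutions or suspensions added to cultured human tumor cells for 48 h. Growth read colorimetrically, either by tetrazolium reduction to formazan by viable cells or by protein staining of total cellular protein.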

SK-MEL-2 = experiment: Tested in vitro for cytotoxicity in SK-MEL-2 cell line of Melanoma; details: Homo sapiens, read-out: Log TGI (converted); how it was run: as §1
SF-539 = experiment: Tested in vitro for cytotoxicity in SF-539 cell line of CNS Cancer; details: Homo sapiens, read-out: Log TGI (converted); how it was run: as §1
SR = experiment: Tested in vitro for cytotoxicity in SR cell line of Leukemia; details: Homo sapiens, read-out: Log TGI (converted); how it was run: as §2
SF-295 = experiment: Tested in vitro for cytotoxicity in SF-295 cell line of CNS Cancer; details: Homo sapiens, read-out: Log TGI (converted); how it was run: as §1
SK-MEL-5 = experiment: Tested in vitro for cytotoxicity in SK-MEL-5 cell line of Melanoma; details: Homo sapiens, read-out: Log TGI (converted); how it was run: as §2
SNB-75 = experiment: Tested in vitro for cytotoxicity in SNB-75 cell line of CNS Cancer; details: Homo sapiens, read-out: Log TGI (converted); how it was run: as §2
SW-620 = experiment: Tested in vitro for cytotoxicity in SW-620 cell line of Colon Cancer; details: Homo sapiens, read-out: Log TGI (converted); how it was run: as §2
SK-OV-3 = experiment: Tested in vitro for cytotoxicity in SK-OV-3 cell line of Ovarian Cancer; details: Homo sapiens, read-out: Log TGI (converted); how it was run: as §2
U-251 = experiment: Tested in vitro for cytotoxicity in U251 cell line of CNS Cancer; details: Homo sapiens, read-out: Log TGI (converted); how it was run: as §2
UACC-257 = experiment: Tested in vitro for cytotoxicity in UACC-257 cell line of Melanoma; details: Homo sapiens, read-out: Log TGI (converted); how it was run: as §2
UACC-62 = experiment: Tested in vitro for cytotoxicity in UACC-62 cell line of Melanoma; details: Homo sapiens, read-out: Log TGI (converted); how it was run: as §2
NCI-H460 = experiment: Tested in vitro for cytotoxicity in NCI-H460 cell line of Non-Small Cell Lung Cancer; details: Homo sapiens, read-out: Log TGI (converted); how it was run: as §1
OVCAR-4 = experiment: Tested in vitro for cytotoxicity in OVCAR-4 cell line of Ovarian Cancer; details: Homo sapiens, read-out: Log TGI (converted); how it was run: as §1
SN12C = experiment: Tested in vitro for cytotoxicity in SN12C cell line of Renal cancer; details: Homo sapiens, read-out: Log TGI (converted); how it was run: as §2
TK-10 = experiment: Tested in vitro for cytotoxicity in TK-10 cell line of Renal cancer; details: Homo sapiens, read-out: Log TGI (converted); how it was run: as §2
786-0 = experiment: Tested in vitro for cytotoxicity in 786-0 cell line of Renal cancer; details: Homo sapiens, read-out: Log TGI (converted); how it was run: as §1
HCT-116 = experiment: Tested in vitro for cytotoxicity in HCT116 cell line of Colon Cancer; details: Homo sapiens, read-out: Log TGI (converted); how it was run: as §1
COLO 205 = experiment: Tested in vitro for cytotoxicity in COLO 205 cell lines; details: Homo sapiens; how it was run: as §1
UO-31 = experiment: Tested in vitro for cytotoxicity in UO-31 cell line of Renal cancer; details: Homo sapiens, read-out: Log TGI (converted); how it was run: as §2
SK-MEL-28 = experiment: Tested in vitro for cytotoxicity in SK-MEL-28 cell line of Melanoma; details: Homo sapiens, read-out: Log TGI (converted); how it was run: as §1

COc1ccc2[nH]c3c(C)c4c(c(C)c3c2c1)CN(C)C=C4
TGI (NCI-H226): 0.794 µM | TGI (OVCAR-8): 15.8 µM | TGI (NCI-H322M): 15.8 µM | TGI (NCI-H23): 3.98 µM | TGI (OVCAR-5): 31.6 µM | TGI (RPMI-8226): > 100 µM | TGI (RXF 393): 31.6 µM | TGI (RXF 631): 25.1 µM | TGI (SF-268 [1]): 0.631 µM | GI50 (SF-268 [2]): 0.186 µM | TGI (SNB-78): 5.01 µM | TGI (SK-MEL-2): 10 µM | TGI (SF-539): 2 µM | TGI (SR): 63.1 µM | TGI (SF-295): 7.94 µM | TGI (SK-MEL-5): 10 µM | TGI (SNB-75): 0.794 µM | TGI (SW-620): 15.8 µM | TGI (SK-OV-3): 63.1 µM | TGI (U-251): 1 µM | TGI (UACC-257): 20 µM | TGI (UACC-62): 20 µM | TGI (NCI-H460): 10 µM | TGI (OVCAR-4): 25.1 µM | TGI (SN12C): 0.794 µM | TGI (TK-10): 50.1 µM | TGI (786-0): 12.6 µM | TGI (HCT-116): 15.8 µM | GI50 (COLO 205): 1.32 µM | TGI (UO-31): > 100 µM | TGI (SK-MEL-28): 12.6 µM
